Calls of active or inactive are those of the source. The rule behind the calls is not given here.

Data set [1] concerns ONS. Description: Induction of phenotypic perturbation in human ONS cells assessed as decrease in EEA1-associated early endosomes level in at 10 uM after 24 hrs by EEA1 staining based assay relative to control. Type of data set: functional, cell-based. In short, it runs like this: (§1)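 hONS cells from Parkinson's disease patient line C1 200 08 0013, 1350 cells/well in DMEM/F12 with 10% FBS, exposed to 10 μM compound (0.6% DMSO; DMSO alone as control) for 24 h at 37 °C, 5% CO2. Live stain with LysoTracker Red DND-99 (100 nM, 1 h), then PFA fixation, anti-EEA1 immunostaining, DAPI and CellMask. Imaged at 20×, six fields/well, per-cell features given as log2 ratio to DMSO.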

For data set [2], the system named is ONS. The data set is described as follows: Induction of phenotypic perturbation in human ONS cells assessed as increase in LC3b marker at 10 uM after 24 hrs by LC3b staining based assay relative to control. Format: functional, cell-based. In short, it runs like this: (§2)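 hONS patient cells (line C1 200 08 0013; 1350/well, DMEM/F12 plus 10% FBS) were given 10 μM compound in 0.6% DMSO, with DMSO as control, for 24 h at 37 °C. MitoTracker Orange CMTMRos (400 nM, 30 min) was applied live before 4% PFA fixation. Anti-α-tubulin and anti-LC3b immunofluorescence plus DAPI followed. High-content imaging used six images/well, with cell segmentation, and each feature was expressed as log2 ratio versus DMSO.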

The target of data set [3] is Tubulin alpha (Homo sapiens) (UniProt P0DPH7+P68366+Q71U36+P68363+Q9BQE3+Q6PEY2+A6NHL2+Q9NY65). The data set is described as follows: Induction of phenotypic perturbation in human ONS cells assessed as increase in apha tubulin marker at 10 uM after 24 hrs by alpha tubulin staining based assay relative to control. Format: functional, cell-based. In short, it runs like this:
as §2

In data set [4] the test system is ONS. The data set is described as follows: Induction of phenotypic perturbation in human ONS cells assessed as increase in mitochondrial marker at 10 uM after 24 hrs by mitotracker orange staining based assay relative to control. Format: functional, cell-based. In short, it runs like this: as §2
Data set [5] deals with ONS. The data set is described as follows: Induction of phenotypic perturbation in human ONS cells assessed as increase in lysosome marker at 10 uM after 24 hrs by lysotrack red DND-99 staining based assay relative to control. Format: functional, cell-based. In short, it runs like this: as §1
For data set [6], the system named is ONS. Description: Induction of phenotypic perturbation in human ONS cells assessed as decrease in autophagy markers level in at 10 uM after 24 hrs relative to control. Type of data set: functional, cell-based. In short, it runs like this: (§3)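 Patient-derived hONS cells (Parkinson's line C1 200 08 0013), 1350 cells/well in DMEM/F12 + 10% FBS, exposed to 10 μM compound (0.6% DMSO final; DMSO 0.6% as negative control) for 24 h at 37 °C, 5% CO2. Plate 1: MitoTracker Orange 400 nM, fixed, anti-α-tubulin and anti-LC3b. Plate 2: LysoTracker Red 100 nM, anti-EEA1, CellMask. DAPI on all cells.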

Data set [7] is described as follows: Cytotoxicity against human ONS cells derived from parkinsons disease patients assessed as alteration of nuclear parameters at 10 uM. Format: cell-based. In short, it runs like this:
as §3

The nature of data set [8]: Cytotoxicity against human ONS cells derived from parkinsons disease patients assessed as alteration of cellular parameters at 10 uM. Format: cell-based. In short, it runs like this: as §3
Data set [9] deals with ONS. The data set is described as follows: Induction of phenotypic perturbation in human ONS cells assessed as decrease in lysosome marker at 10 uM after 24 hrs by lysotrack red DND-99 staining based assay relative to control. Format: functional, cell-based.
Data set [10] relates to ONS. Description: Induction of phenotypic perturbation in human ONS cells assessed as increase in EEA1-associated early endosomes level in at 10 uM after 24 hrs by EEA1 staining based assay relative to control. Type of data set: functional, cell-based.

Take `COC(=O)c1c[nH]c2cc(Br)ccc12`: the result in data set [1] was Active.

For `CSc1c(CC(=O)O)[n+](C)cn1C`, the outcome in data set [1], in data set [2], in data set [3], in data set [4] and in data set [5] was Active.

For the molecule `NC(=O)c1c[nH]c2cc(Br)ccc12`, the result in data set [1], in data set [2], in data set [3], in data set [6], in data set [4] and in data set [5] was Active.

For `COC(=O)c1cn([C@@H]2O[C@H](CO)[C@@H](O)[C@H]2O)c2ncnc(N)c12`, the result in data set [1] was Active.

Take `Cc1cn([C@H]2C[C@H](O)[C@@H](CO)O2)c(=O)[nH]c1=O`: the result in [1] and in data set [6] was Active.

Turning to `C/C1=C\[C@H](C)C[C@H](C)OC(=O)C[C@H](c2ccc(O)cc2)NC(=O)[C@@H](Cc2c(Br)[nH]c3ccccc23)N(C)C(=O)[C@H](C)NC(=O)[C@@H](C)C1` [JASPAMIDE], the Activity entry in data set [7] and in data set [8] was “Toxic” in each case.

On to `N=C(N)c1c[nH]c2cc(Br)ccc12`, for which the result in data set [1], in data set [2], in [3], in [4] and in data set [5] was Active.

Take `N#Cc1cn([C@@H]2O[C@H](CO)[C@@H](O)[C@H]2O)c2ncnc(N)c12`: the result in data set [1] and in [6] was Active.

On to `NC(=O)c1c[nH]c2ncnc(N)c12`, for which the result in data set [1] was Active.

Regarding `N#Cc1c[nH]c2ncnc(N)c12`, the result in data set [1] was Active.

With `NC(=O)c1cn([C@@H]2O[C@H](CO)[C@@H](O)[C@H]2O)c2ncnc(N)c12`, the result in [1] and in data set [6] was Active.

For the molecule `COc1cc2c3c(c(=O)oc2cc1O)NCCS3(=O)=O`, the outcome in data set [9] and in [10] was Active.

Take `NCCc1c[nH]c2cc(Br)ccc12`: the result in data set [1] and in data set [6] was Active.

`C/C1=C\[C@H](C)C[C@H](C)OC(=O)C[C@H](c2ccc(O)c(Br)c2)NC(=O)[C@@H](Cc2c(Br)[nH]c3ccccc23)N(C)C(=O)[C@H](C)NC(=O)[C@@H](C)C1` [PIPESTELIDE A]: the Activity result in data set [7] and in [8] was “Toxic” each time.

Consider `COC(=O)c1c[nH]c2ncnc(N)c12`, for which, in data set [1], the result was Active.

As to `CNc1nc2nccnc2c(=O)n1C`, the outcome in [1], in data set [2], in data set [3], in [4] and in [5] was Active.

As to `Nc1ncc2ncn([C@@H]3O[C@H](CO)[C@@H](O)[C@H]3O)c2n1`, the result in data set [1] and in data set [6] was Active.

Regarding `O=C(NC(=O)c1c[nH]c2cc(Br)ccc12)c1c[nH]c2cc(Br)ccc12`, the result in data set [1], in data set [2], in data set [3], in data set [4] and in data set [5] was Active.

Take `C/C(=C\[C@H](C)C[C@H](C)O)C[C@H](C)C(=O)N[C@@H](C)C(=O)N(C)[C@H](Cc1c(Br)[nH]c2ccccc12)C(=O)N[C@H](CC(=O)O)c1ccc(O)cc1` [JASPLAKINOLIDE Z1]: the result in data set [1], in [2], in data set [3], in [4] and in data set [5] was Active. For the same molecule, the Activity entry in data set [7] and in data set [8] was “Toxic” each time.

`N#Cc1cn([C@@H]2O[C@H](CO)[C@@H](O)[C@H]2O)c2nc[nH]c(=O)c12`: the result in data set [1], in data set [2], in data set [3], in data set [4] and in data set [5] was Active.

In the case of `C[C@@H]1NC(=O)[C@@H](C)C/C=C/[C@H](C)C[C@H](C)OC(=O)C[C@H](c2ccc(O)cc2)NC(=O)[C@@H](Cc2c(Br)[nH]c3ccccc23)N(C)C1=O`, the Activity result in [7] and in data set [8] was “Toxic” throughout.

Take `C=C1C[C@H](C)C(=O)N[C@@H](C)C(=O)N(C)[C@H](Cc2c(Br)[nH]c3ccccc23)C(=O)N[C@@H](c2ccc(O)cc2)CC(=O)O[C@@H](C)C[C@@H](C)C1=O` [JASPLAKINOLIDE B]: the Activity entry in [7] and in [8] was “Toxic” each time.

As for `Nc1nc2c(ncn2[C@@H]2O[C@H](CO)[C@@H](O)[C@H]2O)c(=O)[nH]1`, the result in [1] and in data set [6] was Active.

The values are drawn from ChEMBL document CHEMBL3797170, “A Grand Challenge: Unbiased Phenotypic Function of Metabolites from Jaspis splendens against Parkinson's Disease” (J Nat Prod, 2016).
